The results in this text go back to ChEMBL document CHEMBL1124080, “Potential antitumor agents. 55. 6-Phenylphenanthridine-4-carboxamides: a new class of DNA-intercalating antitumor agents” (J Med Chem, 1988).

Data set [1] concerns P388. The experiment in a line: The percentage increase in lifespan of compound with P388 tumor bearing controls when treated at optimal dose; Not active. Type of data set: functional. The following applies: Mus musculus. Summed up:
(§1)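 Mice inoculated intraperitoneally with 10^6 P388 leukemia cells. Drug given i.p. as a solution in 0.1 mL 30% v/v ethanol/water on days 1, 5 and 9. Optimal dose in mg/kg per day. ILS is the percent increase in lifespan over untreated tumor-bearing controls at that dose; above 20% counted significant. Long-term survival judged at 50 days, groups of six.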

The test system of data set [2] is Lewis lung carcinoma cell line. The experiment in a line: Optimal dose administered intraperitoneally to mice infected with Lewis lung carcinoma cells(LL) in vivo. The data set is classed as functional, Mus musculus.
A further data set has as its system L1210. The experiment in a line: Inhibition of growth of murine leukemia (L1210) cells. Type of data set: functional, cell-based. The following applies: Mus musculus. A digest of the protocol: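 Murine leukemia L1210 cells grown in culture with drug for 40 h; IC50 taken as the concentration (nM) giving 50% growth inhibition.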
The subject of data set [3] is P388. Nature of the data set: Optimal dose following i.p. administration on days 1,5 and 9 after inoculation of 10e6 P388 leukemia cells to mice. The data set is classed as functional, Mus musculus. Summed up:
as §1

Data set [4] deals with Lewis lung carcinoma cell line. The experiment in a line: The percentage increase in lifespan of compound with Lewis lung carcinoma tumor bearing controls when treated at OD; Not active. Type of data set: functional, cell-based. The following applies: Mus musculus.
Data set [5] has as its system P388. The experiment in a line: The percentage increase in lifespan of compound with P388 tumor bearing controls when treated at optimal dose. Type of data set: functional, Mus musculus. Summed up:
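P388 leukemia: 10^6 cells inoculated intraperitoneally. ILSmax is the percentage lifespan increase over tumor-bearing controls at the optimal dose (mg/kg per day). Groups of six; long-term survivors counted at 50 days; values above 20% considered significant.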

For data set [6], the system named is poly[d(A-T)] and poly[d(G-C)]. Nature of the data set: Binding constant for poly[d(A-T)] and poly[d(G-C)] by ethidium bromide displacement.
Data set [7] concerns Lewis lung carcinoma cell line. The experiment in a line: The percentage increase in lifespan of compound with Lewis lung carcinoma tumor bearing controls when treated at OD. The data set is classed as functional, Mus musculus. A digest of the protocol: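 Lewis lung carcinoma: 10^6 cells inoculated intravenously. ILSmax is the percentage increase in lifespan over tumor-bearing controls at the optimal dose (mg/kg per day). Groups of six; long-term survivors counted at 60 days; values above 40% considered significant.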

A short description of data set [8]: pKa was evaluated. The data set is classed as physicochemical. A digest of the protocol: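 pKa determined spectrophotometrically in aqueous solution.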
Data set [9] deals with Lewis lung carcinoma cell line. Nature of the data set: Optimal dose administered intraperitoneally to mice infected with Lewis lung carcinoma cells(LL) in vivo. Type of data set: functional, Mus musculus.
The test system of data set [10] is P388. The experiment in a line: Optimal dose administered intraperitoneally on days 1,5 and 9 after intraperitoneal inoculation of 10e6 P388 leukemia cells in vivo. The data set is classed as functional, Mus musculus. Summed up:
as §1

The test system of data set [11] is Lewis lung carcinoma cell line. Nature of the data set: OD administered intraperitoneally to mice infected with Lewis lung carcinoma cells(LL) in vivo. Type of data set: functional, Mus musculus.

Broadly, the IC50 is the midpoint of a concentration-inhibition curve. A lower IC50 goes with inhibition by little substance. For orientation: pKa means the negative logarithm of the acid dissociation constant. Read a low pKa as a group that gives up its proton readily.

Where “and” joins values, the source holds several entries; their conditions need not be identical. Equal values may be shown once. Calls of active or inactive are those of the source.

On to `Br.Br.CN(C)CCNC(=O)c1cccc2c1nc(-c1ccc(O)cc1)c1ccccc12.Cl.Cl`, for which the ILS max entry (in the data set with P388 [1]; in data set [4]) was “inactive” throughout. In addition, the OD (in data set [2]; in the data set on P388 [3]) was 65 mg/kg/day in each case. The compound further returned an IC50 with L1210 of 370 nM.

Consider `CN(C)CCNC(=O)c1cccc2c1nc(-c1cccnc1)c1ccccc12.Cl.Cl.Cl`, for which the figures for the ILSmax (in the data set with P388 [5]; in data set [7]) were 104% and 93%, respectively. For the same compound, the Log K in data set [6] was 6.35 and 6.21. The OD came out at 65 mg/kg/day in [2] and 45 mg/kg/day in the data set on P388 [3]. In addition, in the data set on L1210, the IC50 came out at 13 nM.

Take `CN(C)CCNC(=O)c1cccc2c1nc(-c1ccccc1Cl)c1ccccc12.Cl`: the ILSmax result in the data set with P388 [1] is “inactive”. Further, the Log K in [6] is 6.45 and 6.6. Also, the concentration for half-maximal inhibition (IC50) in the data set on L1210 was determined as 2870 nM. Also, the OD with P388 [3] is 45 mg/kg/day.

On to `CN(C)CCNC(=O)c1cccc2c1nc(-c1cccc(Cl)c1)c1ccccc12.Cl.Cl`, for which the ILSmax in the data set with P388 [5] amounted to 88%. For the same compound, in data set [6], the Log K is 6.41 and 6.56. Also, the figures for the OD (in [2]; with P388 [3]) were 100 mg/kg/day and 65 mg/kg/day, respectively. In addition, half-maximal inhibition with L1210 (IC50) was put at 66 nM.

Turning to `CN(C)CCNC(=O)c1cccc2c1nc(-c1ccccc1)c1ccccc12`, the ILSmax in the data set on P388 [5] stood at 92%; in data set [7], 126%. Further, the Log K in data set [6] is 6.26 and 6.33. The OD in [2] is 65 mg/kg/day; with P388 [3], 45 mg/kg/day. Moreover, in the data set with L1210, it took 120 nM to reach half-maximal inhibition (IC50). This compound also returned a pKa in data set [8] of 2.75.

As to `CN(C)CCNC(=O)c1cccc2c1ncc1ccccc12.Cl.Cl`, the ILSmax is reported as 73% in the data set with P388 [5] and 117% in data set [7]. Besides, the Log K in data set [6] was 5.9 and 5.61. For the same compound, the OD in data set [2] came to 150 mg/kg/day; with P388 [3] it was 100 mg/kg/day. Also, the IC50 with L1210 came out at 2100 nM. The compound also yielded a pKa in [8] of 2.95.

Take `CN(C)CCNC(=O)c1cccc2c1nc(-c1ccc(I)cc1)c1ccccc12.Cl.Cl`: the ILSmax entry (in the data set on P388 [1]; in data set [4]) was “inactive” throughout. The Log K in [6] is 7.33 and 7.23. Moreover, the OD (in [2]; in the data set on P388 [3]) was 65 mg/kg/day in each case. The compound also showed an IC50 with L1210 of 2240 nM.

In the data set on P388 [5], `CC(=O)Nc1ccc(-c2nc3c(C(=O)NCCN(C)C)cccc3c3ccccc23)cc1` came in with an ILSmax of 22%. Moreover, the Log K in data set [6] is 6.13 and 6.31. The compound also returned an IC50 with L1210 of 54 nM. For the same compound, the OD in the data set on P388 [3] is 30 mg/kg/day; in data set [9], 45 mg/kg/day. In addition, the ILSmax result in [4] was “inactive”.

In the case of `CN(C)CCNC(=O)c1cccc2c1nc(-c1ccc(N)cc1)c1ccccc12`, in the data set with P388 [5], the ILSmax was 27%. The Log K in [6] is 6.29 and 6.57. The OD with P388 [10] came out at 30 mg/kg/day; in data set [9] it was 45 mg/kg/day. The compound also yielded a 50% inhibitory concentration (IC50) in the data set with L1210 of 130 nM. The ILSmax result in [4] is “inactive”.

Take `CN(C)CCNC(=O)c1cccc2c1nc(-c1ccc(Br)cc1)c1ccccc12`: the ILS max entry in the data set with P388 [1] was “inactive”. Further, the Log K in data set [6] is 7.04 and 6.76. This compound displayed a half-maximal inhibitory concentration (IC50) in the data set with L1210 of 1010 nM. For the same compound, the OD in the data set with P388 [3] amounted to 65 mg/kg/day; in data set [9] it was 45 mg/kg/day. Besides, in data set [4], the ILSmax result is “inactive”.

In the case of `CN(C)CCNC(=O)c1cccc2c1nc(-c1ccc(F)cc1)c1ccccc12.Cl.Cl`, the ILSmax with P388 [5] turned out to be 63%; in [7], 45%. The OD in [2] is 45 mg/kg/day; in the data set on P388 [3] it was 20 mg/kg/day. In addition, the concentration for half-maximal inhibition (IC50) in the data set with L1210 came out at 43 nM.

For the compound `CN(C)CCNC(=O)c1cccc2c1nc(-c1ccncc1)c1ccccc12.Cl.Cl`, the ILSmax with P388 [5] was 93%. The Log K in [6] is 6.9 and 7. Also, the OD (in [2]; in the data set on P388 [3]) was 100 mg/kg/day throughout. The compound also yielded an IC50 in the data set with L1210 of 14 nM. Moreover, the ILSmax entry in [4] is “inactive”.

As for `CN(C)CCCCNC(=O)c1cccc2c1nc(-c1ccccc1)c1ccccc12.Cl.Cl`, in the data set with P388 [1], the ILS max entry is “inactive”. Also, in data set [6], the Log K was 6.59 and 6.4. Also, the results for the OD (in the data set with P388 [10]; in data set [2]) were 65 mg/kg/day and 45 mg/kg/day, respectively. Also, it took 1060 nM to reach half-maximal inhibition in the data set on L1210 (IC50). Besides, in data set [4], the ILSmax result is “inactive”.

Turning to `CN(C)CCNC(=O)c1cccc2c1nc(-c1ccc(Cl)cc1)c1ccccc12`, the ILSmax with P388 [5] was determined as 34%. Besides, in data set [6], the Log K was 6.26 and 6.24. The OD in [2] was 65 mg/kg/day; in the data set on P388 [3] it was 45 mg/kg/day. The same compound had an IC50 with L1210 of 410 nM. In [8], this compound registered a pKa of 2.52. The ILSmax result in data set [4] was “inactive”.

`COc1ccc(-c2nc3c(C(=O)NCCN(C)C)cccc3c3ccccc23)cc1.Cl.Cl` registered an ILSmax with P388 [5] of 22%. The OD stood at 65 mg/kg/day in the data set with P388 [10] and 100 mg/kg/day in data set [9]. In addition, in the data set with L1210, the half-maximal inhibitory concentration (IC50) was 500 nM. For the same compound, in [4], the ILSmax entry is “inactive”.

For the compound `CN(C)CCNC(=O)c1cccc2c1nc(-c1ccccn1)c1ccccc12.Cl`, the ILSmax in the data set on P388 [5] is given as 20%. Further, the Log K in [6] was 5.69 and 5.77. Further, the OD (in [2]; in the data set on P388 [3]) was 65 mg/kg/day in each case. This compound also gave an IC50 in the data set on L1210 of 720 nM.

For `CN(C)CCNC(=O)c1cccc2c1nc(-c1ccc(NS(C)(=O)=O)cc1)c1ccccc12.Cl.Cl`, the ILSmax entry (in the data set on P388 [1]; in data set [4]) was “inactive” each time. The Log K in [6] is 6.24 and 6.36. This compound also registered a 50% inhibitory concentration (IC50) in the data set on L1210 of 350 nM. Further, the OD amounted to 30 mg/kg/day in the data set on P388 [3] and 20 mg/kg/day in [11].

`CN(C)CCNC(=O)c1cccc2c1nc(-c1ccc([N+](=O)[O-])cc1)c1ccccc12` showed an ILSmax in the data set on P388 [5] of 65%. Besides, the Log K in data set [6] was 6.41 and 6.54. The OD (in the data set on P388 [10]; in data set [9]) was 65 mg/kg/day in each case. Further, it took 540 nM to reach half-maximal inhibition in the data set with L1210 (IC50). The ILSmax result in data set [4] is “inactive”.

On to `CN(C)CCCNC(=O)c1cccc2c1ncc1ccccc12.Cl.Cl`, for which the Log K in [6] was 5.74 and 5.37. This compound also yielded an IC50 in the data set with L1210 of 3590 nM. Besides, the OD in the data set on P388 [3] was 100 mg/kg/day.

Take `CN(C)CCCCNC(=O)c1cccc2c1ncc1ccccc12.Cl`: the Log K in data set [6] is 5.64 and 5.28. The compound further returned an OD with P388 [10] of 100 mg/kg/day. The IC50 in the data set on L1210 amounted to 3290 nM.

In turn, `CN(C)CCCNC(=O)c1cccc2c1nc(-c1ccccc1)c1ccccc12.Cl.Cl` had an ILSmax with P388 [5] of 24%. In data set [6], the Log K was 6.5 and 6.11. The OD in data set [2] amounted to 65 mg/kg/day; with P388 [3], 45 mg/kg/day. Half-maximal inhibition in the data set with L1210 (IC50) required 1120 nM. In addition, the ILSmax entry in data set [4] was “inactive”.
